From ChEMBL document CHEMBL4052661, “Structure Based Design of N-(3-((1H-Pyrazolo[3,4-b]pyridin-5-yl)ethynyl)benzenesulfonamides as Selective Leucine-Zipper and Sterile-α Motif Kinase (ZAK) Inhibitors” (J Med Chem, 2017)

Columns and labels:
[1] = target: Serine/threonine-protein kinase B-raf (Homo sapiens, UniProt P15056); test: Inhibition of wild type GST-tagged recombinant human full-length B-RAF expressed in baculovirus expression system using Ser/Thr3 as substrate after 1 hr by FRET-based Z'-Lyte assay
In short: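 Z'-Lyte FRET assay with Ser/Thr3 peptide in kinase buffer; the final reaction held 0.002 ng B-Raf for wild type. Incubated 1 h at room temperature, then 1 h development to cleave nonphosphorylated peptide, then stop reagent. Means of 3 independent experiments.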

[2] = target: Mitogen-activated protein kinase kinase kinase 20 (Homo sapiens, UniProt Q9NYL2); test: Inhibition of N-terminal GST-tagged recombinant human full-length ZAK expressed in baculovirus infected Sf9 insect cells using MBP as substrate after 30 mins by ADP-Glo assay
In short: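 ZAK activity by ADP-Glo luminescence with MBP as substrate, ATP and serially diluted compound. Reaction started by adding ATP and run 30 min at room temperature. ADP-Glo reagent was added to stop it (40 min), then detection reagent for 30 min before reading luminescence. Curves fitted; each experiment repeated at least 3 times.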

[3] = target: Serine/threonine-protein kinase B-raf (Homo sapiens, UniProt P15056, V600E); test: Inhibition of recombinant human B-RAF V600E mutant using Ser/Thr3 as substrate after 1 hr by FRET-based Z'-Lyte assay
Serine/threonine-protein kinase B-raf (Homo sapiens, UniProt P15056, V600E), sequence (P15056 2-766 V600E limits assumed): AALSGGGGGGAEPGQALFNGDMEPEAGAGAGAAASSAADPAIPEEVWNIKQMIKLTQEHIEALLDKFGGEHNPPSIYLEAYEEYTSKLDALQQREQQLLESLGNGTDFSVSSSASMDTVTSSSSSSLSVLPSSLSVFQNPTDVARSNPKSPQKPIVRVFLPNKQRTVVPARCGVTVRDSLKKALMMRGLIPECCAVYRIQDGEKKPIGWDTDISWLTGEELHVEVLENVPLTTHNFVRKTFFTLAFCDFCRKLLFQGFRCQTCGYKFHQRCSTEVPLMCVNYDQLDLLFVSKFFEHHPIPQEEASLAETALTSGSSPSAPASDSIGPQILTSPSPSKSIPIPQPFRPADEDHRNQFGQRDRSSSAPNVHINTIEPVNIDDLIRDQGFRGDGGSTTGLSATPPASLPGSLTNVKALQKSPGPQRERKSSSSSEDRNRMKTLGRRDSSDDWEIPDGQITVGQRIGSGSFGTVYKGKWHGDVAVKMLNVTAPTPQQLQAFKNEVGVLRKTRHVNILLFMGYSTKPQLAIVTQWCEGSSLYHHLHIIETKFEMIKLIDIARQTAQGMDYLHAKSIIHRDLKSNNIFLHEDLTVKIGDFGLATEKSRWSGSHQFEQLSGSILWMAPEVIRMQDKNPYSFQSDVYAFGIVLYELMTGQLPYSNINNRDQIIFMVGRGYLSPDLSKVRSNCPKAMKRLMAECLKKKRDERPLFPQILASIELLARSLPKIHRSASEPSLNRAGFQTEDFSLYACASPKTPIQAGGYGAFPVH

Serine/threonine-protein kinase B-raf (Homo sapiens, UniProt P15056), sequence (P15056 whole entry): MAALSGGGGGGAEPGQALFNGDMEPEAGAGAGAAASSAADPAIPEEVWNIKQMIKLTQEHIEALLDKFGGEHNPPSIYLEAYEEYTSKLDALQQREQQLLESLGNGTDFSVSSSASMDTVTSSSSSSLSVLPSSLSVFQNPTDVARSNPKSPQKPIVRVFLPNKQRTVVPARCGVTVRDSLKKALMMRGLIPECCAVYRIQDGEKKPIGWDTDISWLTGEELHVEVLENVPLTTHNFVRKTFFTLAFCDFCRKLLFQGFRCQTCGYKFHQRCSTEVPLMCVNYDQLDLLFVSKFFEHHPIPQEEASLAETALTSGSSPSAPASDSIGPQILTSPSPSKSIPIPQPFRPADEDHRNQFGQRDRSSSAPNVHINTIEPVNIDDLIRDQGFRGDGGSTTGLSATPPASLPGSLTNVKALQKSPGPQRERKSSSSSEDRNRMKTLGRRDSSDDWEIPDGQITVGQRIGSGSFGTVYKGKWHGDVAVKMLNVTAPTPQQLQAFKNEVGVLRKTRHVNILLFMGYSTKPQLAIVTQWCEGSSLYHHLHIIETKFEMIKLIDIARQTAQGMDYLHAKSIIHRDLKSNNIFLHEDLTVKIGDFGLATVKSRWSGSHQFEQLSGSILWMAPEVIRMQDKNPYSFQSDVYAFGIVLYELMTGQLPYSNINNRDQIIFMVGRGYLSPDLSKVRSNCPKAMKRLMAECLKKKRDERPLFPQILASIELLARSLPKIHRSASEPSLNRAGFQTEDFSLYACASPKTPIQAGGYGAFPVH
Mitogen-activated protein kinase kinase kinase 20, sequence (Q9NYL2 whole entry): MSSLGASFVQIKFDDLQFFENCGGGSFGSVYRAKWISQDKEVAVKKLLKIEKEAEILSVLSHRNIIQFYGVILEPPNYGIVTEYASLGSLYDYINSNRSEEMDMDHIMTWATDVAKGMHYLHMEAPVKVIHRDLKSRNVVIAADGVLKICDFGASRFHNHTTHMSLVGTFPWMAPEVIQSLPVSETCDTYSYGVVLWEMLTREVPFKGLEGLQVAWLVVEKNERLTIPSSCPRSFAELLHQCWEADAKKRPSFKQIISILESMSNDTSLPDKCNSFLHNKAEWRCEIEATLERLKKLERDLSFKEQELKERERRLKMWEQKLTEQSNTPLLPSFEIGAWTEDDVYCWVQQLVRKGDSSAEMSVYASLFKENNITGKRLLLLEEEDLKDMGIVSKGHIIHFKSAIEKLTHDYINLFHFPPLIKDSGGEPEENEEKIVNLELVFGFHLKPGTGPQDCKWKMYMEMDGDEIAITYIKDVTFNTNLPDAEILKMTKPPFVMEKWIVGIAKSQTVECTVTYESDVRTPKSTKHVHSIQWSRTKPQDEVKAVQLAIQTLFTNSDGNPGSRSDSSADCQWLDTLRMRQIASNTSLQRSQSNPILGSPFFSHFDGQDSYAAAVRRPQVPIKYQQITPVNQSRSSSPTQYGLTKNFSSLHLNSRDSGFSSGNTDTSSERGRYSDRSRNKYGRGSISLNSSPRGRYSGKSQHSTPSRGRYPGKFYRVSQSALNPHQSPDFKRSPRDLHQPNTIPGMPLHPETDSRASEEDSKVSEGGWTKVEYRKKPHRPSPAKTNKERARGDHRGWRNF

`Cn1ncc2cc(C#Cc3c(F)ccc(NS(=O)(=O)c4cccc(Cl)c4)c3F)cnc21` showed an IC50 [1] greater than 10 µM, an IC50 [2] greater than 30 µM and an IC50 [3] greater than 10 µM.
Work on `O=S(=O)(Nc1ccc(F)c(C#Cc2cnc3[nH]ccc3c2)c1F)c1cccc(Cl)c1` yielded an IC50 [1] greater than 10 µM, an IC50 [2] of 0.0226 µM and an IC50 [3] greater than 10 µM.
In the case of `O=S(=O)(Nc1ccc(F)c(C#Cc2ccc3[nH]ncc3c2)c1F)c1cccc(Cl)c1`, the IC50 [1] is reported as greater than 10 µM, the IC50 [2] is reported as 0.994 µM and the IC50 [3] is reported as greater than 10 µM.
For `COc1n[nH]c2ncc(C#Cc3c(F)ccc(NS(=O)(=O)c4ccc(Cl)cc4)c3F)cc12`, the IC50 [1] was greater than 1 µM, the IC50 [2] was 0.0168 µM and the IC50 [3] was greater than 10 µM.
